Experimental data from ChEMBL document CHEMBL1921778, “Rational design and synthesis of aminopiperazinones as β-secretase (BACE) inhibitors” (Bioorg Med Chem Lett, 2011).
Activity calls are given as the source filed them. The rule behind the calls is not given here.

Experiments:
[1] = target: T1, Beta-secretase 1 (Homo sapiens, UniProt P56817); test: Inhibition of human recombinant BACE1 using fluorescent Mca-Ser-Glu-Val-Asn-Leu-Asp-Ala-Glu-Phe-Lys(Dnp)-OH peptide as substrate after 1 hr by spectroflurorimeter analysis
T1 sequence (P56817 whole entry): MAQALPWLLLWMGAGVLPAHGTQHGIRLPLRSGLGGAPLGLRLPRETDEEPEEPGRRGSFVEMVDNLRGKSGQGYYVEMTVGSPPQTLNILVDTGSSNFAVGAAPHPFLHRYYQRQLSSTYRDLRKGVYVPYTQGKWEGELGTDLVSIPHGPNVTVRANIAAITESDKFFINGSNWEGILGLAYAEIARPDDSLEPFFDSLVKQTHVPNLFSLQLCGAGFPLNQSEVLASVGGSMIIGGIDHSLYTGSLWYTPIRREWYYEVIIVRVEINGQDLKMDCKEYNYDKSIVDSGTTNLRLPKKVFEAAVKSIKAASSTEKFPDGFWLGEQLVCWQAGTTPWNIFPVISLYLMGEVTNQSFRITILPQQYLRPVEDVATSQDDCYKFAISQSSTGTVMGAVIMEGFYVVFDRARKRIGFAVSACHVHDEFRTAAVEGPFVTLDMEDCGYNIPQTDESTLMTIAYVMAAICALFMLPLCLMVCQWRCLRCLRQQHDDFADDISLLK

[2] = target: T1, Beta-secretase 1; test: Inhibition of human BACE1-mediated amyloid beta 42 secretion in human SKNBE2 cells expressing human APP695 after 18 hrs by sandwich alphalisa assay; type: cell-based
[3] = target: T1, Beta-secretase 1; test: Inhibition of human BACE1-mediated amyloid beta TOT secretion in human SKNBE2 cells expressing human APP695 after 18 hrs by sandwich alphalisa assay; type: cell-based
Method in brief: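 SKNBE2 human neuroblastoma cells expressing wild-type hAPP695 exposed to diluted compound for 18 h; secreted AβTOT in medium quantified by sandwich AlphaLISA using biotinylated AbN/25 on streptavidin beads and 4G8 detection antibody.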

[4] = Plasma concentration in mouse at 60 mg/kg, sc after 2 hrs; type: ADME, organism-based; parameters: dose 60 mg/kg, route subcutaneous
Method in brief: (§1)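 Mice dosed subcutaneously; brain and plasma drug levels measured at 1, 2 and 4 h post-dose, brain in ng/g, plasma in ng/ml.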

[5] = Plasma concentration in mouse at 60 mg/kg, sc after 4 hrs; type: ADME, organism-based; parameters: dose 60 mg/kg, route subcutaneous; method in brief: as §1
[6] = Drug uptake in mouse brain at 60 mg/kg, sc after 1 hr; type: ADME, organism-based; parameters: dose 60 mg/kg, route subcutaneous; details: read-out: Drug uptake; method in brief: as §1
[7] = Drug uptake in mouse brain at 60 mg/kg, sc after 2 hrs; type: ADME, organism-based; parameters: dose 60 mg/kg, route subcutaneous; details: read-out: Drug uptake; method in brief: as §1
[8] = Drug uptake in mouse brain at 60 mg/kg, sc after 4 hrs; type: ADME, organism-based; parameters: dose 60 mg/kg, route subcutaneous; details: read-out: Drug uptake; method in brief: as §1
[9] = system: Mus musculus; test: Antialzheimer activity in CD1 mouse brain assessed as reduction of amyloid beta TOT production at 60 mg/kg, sc after 1 hr using fluorogenic peroxidase as substrate by ELISA; type: functional; parameters: scale not given: the % may be the effect or the level left; details: route subcutaneous
Method in brief: (§2)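 Male CD1 mice (22-28 g), fasted overnight, given single subcutaneous dose in 20% hydroxypropyl β-cyclodextrin; vehicle/untreated controls. Soluble AβTOT by sandwich ELISA (capture JRF/rAb/2, biotinylated 4G8), Aβ1-40 standards 10000–0.3 pg/ml, overnight 4 °C, QuantaBlu fluorogenic read-out.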

[10] = system: Mus musculus; test: Antialzheimer activity in CD1 mouse brain assessed as reduction of amyloid beta TOT production at 60 mg/kg, sc after 2 hrs using fluorogenic peroxidase as substrate by ELISA; type: functional; parameters: scale not given: the % may be the effect or the level left; details: route subcutaneous; method in brief: as §2
[11] = system: Mus musculus; test: Antialzheimer activity in CD1 mouse brain assessed as reduction of amyloid beta TOT production at 60 mg/kg, sc after 4 hrs using fluorogenic peroxidase as substrate by ELISA; type: functional; parameters: scale not given: the % may be the effect or the level left; details: route subcutaneous; method in brief: as §2
[12] = Plasma concentration in mouse at 60 mg/kg, sc after 1 hr; type: ADME, organism-based; parameters: dose 60 mg/kg, route subcutaneous; method in brief: as §1
[13] = system: Mus musculus; test: Antialzheimer activity in CD1 mouse brain assessed as reduction of amyloid beta TOT production at 30 mg/kg, sc after 1 hr using fluorogenic peroxidase as substrate by ELISA; type: functional; parameters: scale not given: the % may be the effect or the level left; details: route subcutaneous; method in brief: as §2
[14] = Plasma concentration in mouse at 30 mg/kg, sc after 1 hr; type: ADME, organism-based; parameters: dose 30 mg/kg, route subcutaneous; method in brief: as §1
[15] = Plasma concentration in mouse at 30 mg/kg, sc after 2 hrs; type: ADME, organism-based; parameters: dose 30 mg/kg, route subcutaneous; method in brief: as §1
[16] = Plasma concentration in mouse at 30 mg/kg, sc after 4 hrs; type: ADME, organism-based; parameters: dose 30 mg/kg, route subcutaneous; method in brief: as §1
[17] = Drug uptake in mouse brain at 30 mg/kg, sc after 1 hr; type: ADME, organism-based; parameters: dose 30 mg/kg, route subcutaneous; details: read-out: Drug uptake; method in brief: as §1
[18] = Drug uptake in mouse brain at 30 mg/kg, sc after 2 hrs; type: ADME, organism-based; parameters: dose 30 mg/kg, route subcutaneous; details: read-out: Drug uptake; method in brief: as §1
[19] = Drug uptake in mouse brain at 30 mg/kg, sc after 4 hrs; type: ADME, organism-based; parameters: dose 30 mg/kg, route subcutaneous; details: read-out: Drug uptake; method in brief: as §1
[20] = Dissociation constant, pKa of the compound; type: physicochemical
[21] = system: Mus musculus; test: Antialzheimer activity in CD1 mouse brain assessed as reduction of amyloid beta TOT production at 30 mg/kg, sc after 2 hrs using fluorogenic peroxidase as substrate by ELISA; type: functional, organism-based; parameters: dose 30 mg/kg; method in brief: as §2
[22] = system: Mus musculus; test: Antialzheimer activity in CD1 mouse brain assessed as reduction of amyloid beta TOT production at 30 mg/kg, sc after 4 hrs using fluorogenic peroxidase as substrate by ELISA; type: functional, organism-based; parameters: dose 30 mg/kg; method in brief: as §2

| Structure (SMILES) | IC50 [1] | IC50 [2] | IC50 [3] | pKa [20] | further results |
| --- | --- | --- | --- | --- | --- |
| CN1CC(C)(c2cc(NC(=O)c3ccc(Cl)cn3)ccc2F)N=C(N)C1=O (single isomer, unassigned; enantiomer 2) | – | – | – | – | concentration at 2 h [4]: 2460 ng/mL; concentration at 4 h [5]: 270 ng/mL; concentration at 1 h [6]: 8080 ng/g; concentration at 2 h [7]: 3340 ng/g; concentration at 4 h [8]: 347 ng/g; Activity [9]: 48%; Activity [10]: 67%; Activity [11]: 73%; concentration at 1 h [12]: 7140 ng/mL |
| CN1CC(N)=NC(C)(c2cccc(NC(=O)c3ccc(C(F)(F)F)cn3)c2)C1=O (stereo not given) | 1380 nM | 68 nM | 79 nM | < 8 | – |
| Cc1cnc(C(=O)Nc2cccc(C3(C)N=C(N)CN(C)C3=O)c2)cn1 (stereo not given) | 7080 nM | 1260 nM | 1150 nM | < 8 | – |
| CN1CC(N)=NC(C)(c2cccc(NC(=O)c3ccc(C#N)cn3)c2)C1=O (stereo not given) | 813 nM | 186 nM | 151 nM | < 8 | – |
| CN1CC(N)=NC(C)(c2cccc(NC(=O)c3ccc(Cl)cn3)c2)C1=O (racemic) | – | – | – | 7.8 | concentration at 1 h [14]: 4630 ng/mL; concentration at 2 h [15]: 1710 ng/mL; concentration at 4 h [16]: 439 ng/mL; concentration at 1 h [17]: 184 ng/g; concentration at 2 h [18]: 123 ng/g; concentration at 4 h [19]: 90 ng/g |
| CN1CC(N)=N[C@](C)(c2cccc(NC(=O)c3ccc(Cl)cn3)c2)C1=O | – | – | – | < 8 | – |
| CN1CC(C)(c2cccc(NC(=O)c3ccc(Cl)cn3)c2)N=C(N)C1=O (racemic) [listing 2 of 2 here] | – | – | – | – | Activity [21]: inactive; Activity [22]: inactive |
| CN1CC(N)=N[C@@](C)(c2cccc(NC(=O)c3ccc(Cl)cn3)c2)C1=O | – | – | – | < 8 | – |

The next lines start with results.

| IC50 [1] | IC50 [2] | IC50 [3] | pKa [20] | Structure (SMILES) | further results |
| --- | --- | --- | --- | --- | --- |
| 295 nM | 83 nM | 85 nM | – | CN1CC(C)(c2cccc(NC(=O)c3ccc(Cl)cn3)c2)N=C(N)C1=O (single isomer, unassigned; enantiomer 2) | – |
| 550 nM | 115 nM | 107 nM | – | CN1CC(C)(c2cccc(NC(=O)c3ccc(Cl)cn3)c2)N=C(N)C1=O (racemic) [listing 1 of 2 here] | Activity [13]: 34%; concentration at 1 h [14]: 993 ng/mL; concentration at 2 h [15]: 461 ng/mL; concentration at 4 h [16]: 200 ng/mL; concentration at 1 h [17]: 614 ng/g; concentration at 2 h [18]: 157 ng/g; concentration at 4 h [19]: 20.5 ng/g |
| – | – | – | < 8 | CN1CC(C)(c2cc(NC(=O)c3ccc(Cl)cn3)ccc2F)N=C(N)C1=O (single isomer, unassigned; enantiomer 1) | – |
| > 30000 nM | > 10000 nM | > 10000 nM | 7.6 | CN1CC(C)(c2cccc(NC(=O)c3ccc(Cl)cn3)c2)N=C(N)C1=O (single isomer, unassigned; enantiomer 1) | – |
